Drawing on ChEMBL document CHEMBL1149419, “Peptide-mediated cell transport of water soluble porphyrin conjugates” (J Med Chem, 2006), this text covers IC50 and Activity for five compounds.

*1 amine or outer side, *2 acyl side, *3 side chain or, on linkers, in order; H or OH if unused. Where a SMILES comes first, the peptide text is derived from it. [ ]: non-standard residue; d: D form. The star is where a group is joined. X1 = O=C(COCC(=O)*)Nc1ccc(-c2c3nc(c(-c4ccccc4)c4ccc([nH]4)c(-c4ccccc4)c4nc(c(-c5ccccc5)c5ccc2[nH]5)C=C4)C=C3)cc1; NH(CH2CH2O)6CH2CO = O=C(COCCOCCOCCOCCOCCOCCN[*:1])[*:2]

The test system of series [1] is HEp-2. Kind of series: Dark cytotoxicity against human HEp2 cells at 100 uM. Format: functional, cell-based. In a few lines: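 HEp2 cells seeded at 10 000 per well and allowed 36-48 h to attach. They were given increasing conjugate concentrations up to 100 µM and incubated overnight without light. Viability was read with Cell Titer Blue fluorescence at 520/584 nm and normalized to untreated cells (100%) and 0.2% saponin-treated cells (0%).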

Series [2] concerns HEp-2. Briefly: Cellular uptake in human HEp2 cells at 10 uM. Format: ADME, cell-based. To be noted: hep-2, 10 µM. Put shortly: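 HEp2 cells seeded at 10 000 per well and grown overnight, then exposed to 10 µM conjugate (diluted into medium from 10 mM water stocks) for 0, 1, 2, 4, 8 and 24 h. After PBS wash, cells lysed in 0.25% Triton X-100/PBS. Conjugate quantified by fluorescence at 410/650 nm (ex/em), and cell number by CyQuant.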

In series [3] the test system is HEp-2. Briefly: Phototoxicity against human HEp2 cells at 10 uM. Format: cell-based. In a few lines:
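HEp2 cells seeded and attached 36-48 h, then loaded overnight with conjugate at 0, 0.625, 1.25, 2.5, 5 and 10 µM. Medium was swapped for medium with 50 mM HEPES pH 7.4. Cells were irradiated on ice for 10 min with a 100 W halogen lamp through a 610 nm long-pass filter and a water IR filter, about 0.5 J/cm2. After overnight incubation, viability was read by Cell Titer Blue.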

Where [4] appears, read: Homo sapiens, HEp-2, read-out: IC50.

Take `NCCCC[C@H](NC(=O)[C@H](CCCN=C(N)N)NC(=O)CNC(=O)COCCOCCOCCOCCOCCOCCNC(=O)COCC(=O)Nc1ccc(-c2c3nc(c(-c4ccccc4)c4ccc([nH]4)c(-c4ccccc4)c4nc(c(-c5ccccc5)c5ccc2[nH]5)C=C4)C=C3)cc1)C(=O)N[C@@H](CCCCN)C(=O)N[C@@H](CCCN=C(N)N)C(=O)N[C@@H](CCCN=C(N)N)C(=O)N[C@@H](CCC(N)=O)C(=O)N[C@@H](CCCN=C(N)N)C(=O)N[C@@H](CCCN=C(N)N)C(=O)N[C@@H](CCCN=C(N)N)C(=O)N1CCC[C@H]1C(=O)N1CCC[C@H]1C(=O)N[C@@H](CCC(N)=O)C(N)=O`: the concentration for half-maximal inhibition (IC50) in the series with HEp-2 [1] (setting [4]) was 30 µM; in the series on HEp-2 [3] (hep-2) it was “Active”. The result in the series on HEp-2 [2] was Active.

As for `N=C(N)NCCC[C@H](NC(=O)CNC(=O)COCCOCCOCCOCCOCCOCCNC(=O)COCC(=O)Nc1ccc(-c2c3nc(c(-c4ccccc4)c4ccc([nH]4)c(-c4ccccc4)c4nc(c(-c5ccccc5)c5ccc2[nH]5)C=C4)C=C3)cc1)C(=O)N[C@@H](CCCN=C(N)N)C(=O)N[C@@H](CCCN=C(N)N)C(=O)N[C@@H](CCCN=C(N)N)C(=O)N[C@@H](CCCN=C(N)N)C(=O)N[C@@H](CCCNC(=N)N)C(=O)N[C@@H](CCCNC(=N)N)C(=O)N[C@@H](CCCN=C(N)N)C(=O)O`, the values for the IC50 in the series with HEp-2 [1] (setting [4]) and with HEp-2 [3] (hep-2) were 75 µM and “Active”, respectively. In the series with HEp-2 [2], the outcome was Active.

As for `NCCCC[C@H](NC(=O)[C@H](CCCN=C(N)N)NC(=O)CNC(=O)COCC(=O)NCCOCCOCCOCCOCCOCCOCCOCCNC(=O)COc1ccc(-c2c3nc(c(-c4ccc(OCC(=O)O)cc4)c4ccc([nH]4)c(-c4ccc(OCC(=O)O)cc4)c4nc(c(-c5ccc(OCC(=O)O)cc5)c5ccc2[nH]5)C=C4)C=C3)cc1)C(=O)N[C@@H](CCCCN)C(=O)N[C@@H](CCCN=C(N)N)C(=O)N[C@@H](CCCN=C(N)N)C(=O)N[C@@H](CCC(N)=O)C(=O)N[C@@H](CCCN=C(N)N)C(=O)N[C@@H](CCCN=C(N)N)C(=O)N[C@@H](CCCN=C(N)N)C(=O)N1CCC[C@H]1C(=O)N1CCC[C@H]1C(=O)N[C@@H](CCC(N)=O)C(N)=O`, the IC50 result in the series on HEp-2 [1] (hep-2) and in the series with HEp-2 [3] (hep-2) was “Not Active” throughout. Further, the outcome with HEp-2 [2] was Active.

Regarding `CC(C)[C@H](NC(=O)[C@H](CCCCN)NC(=O)[C@H](CCCN=C(N)N)NC(=O)[C@H](CCCCN)NC(=O)[C@H](CCCCN)NC(=O)[C@H](CCCCN)NC(=O)[C@@H]1CCCN1C(=O)CNC(=O)COCC(=O)NCCOCCOCCOCCOCCOCCOCCOCCNC(=O)COc1ccc(-c2c3nc(c(-c4ccc(OCC(=O)O)cc4)c4ccc([nH]4)c(-c4ccc(OCC(=O)O)cc4)c4nc(c(-c5ccc(OCC(=O)O)cc5)c5ccc2[nH]5)C=C4)C=C3)cc1)C(N)=O`, the half-inhibitory concentration (IC50) result in the series with HEp-2 [1] (hep-2) and in the series with HEp-2 [3] (hep-2) was “Not Active” each time. Besides, the result in the series with HEp-2 [2] was Active.

As for `CC(C)[C@H](NC(=O)[C@H](CCCCN)NC(=O)[C@H](CCCN=C(N)N)NC(=O)[C@H](CCCCN)NC(=O)[C@H](CCCCN)NC(=O)[C@H](CCCCN)NC(=O)[C@@H]1CCCN1C(=O)CNC(=O)COCCOCCOCCOCCOCCOCCNC(=O)COCC(=O)Nc1ccc(-c2c3nc(c(-c4ccccc4)c4ccc([nH]4)c(-c4ccccc4)c4nc(c(-c5ccccc5)c5ccc2[nH]5)C=C4)C=C3)cc1)C(N)=O` (X1-[NH(CH2CH2O)6CH2CO]GPKKKRKV-NH2), the IC50 in the series on HEp-2 [1] (setting [4]) amounted to 90 µM; in the series with HEp-2 [3] (Homo sapiens, HEp-2, light or radiation study, read-out: IC50), 1.5 µM. Besides, the outcome in the series on HEp-2 [2] was Active.
